Assay results published in ChEMBL document CHEMBL1142540, “Novel piperidinylpyrimidine derivatives as inhibitors of HIV-1 LTR activation” (Bioorg Med Chem, 2008).

Assays:
[1] = Inhibition of HIV1 LTR-driven CAT gene expression in PMA-stimulated human JURKAT cells; assay type: cell-based; settings: Human immunodeficiency virus 1, Jurkat
Summary of the method: (§1)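 Jurkat cells electroporated (140 V) with HIV-1 LTR-CAT plasmid p469 using DEAE-dextran and cultured 20 h. Cells then stimulated with PMA 10 ng/ml in presence of compound for 24 h at 37 °C, lysed by freeze-thaw.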

Jurkat [2] = experiment: Inhibition of HIV1 LTR-driven CAT gene expression in PMA-stimulated human JURKAT cells at 5 uM; assay type: cell-based; settings: Human immunodeficiency virus 1; summary of the method: as §1
Jurkat [3] = experiment: Cytotoxicity against human JURKAT cells; assay type: cell-based
Summary of the method: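 Cell number of treated Jurkat cells counted by Coulter counter to assess inhibition of proliferation.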

[4] = Inhibition of Tat-induced HIV1 LTR transactivation; design: species or system Human immunodeficiency virus 1
Summary of the method: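 Jurkat cells electroporated at 140 V with HIV-1 LTR-CAT plasmid p469 (1 µg) plus pSV-Tat (0.5 µg) and DEAE-dextran, then cultured 20 h at 37 °C. Cells were exposed to compound without PMA for 24 h and lysed. Reported as % inhibition at 5 µM or IC50, single determination.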

PBMC = experiment: Inhibition of LPS-stimulated TNFalpha production in human PBMC; assay type: functional, cell-based
Summary of the method: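 Human PBMC from healthy donors isolated by Ficoll-Paque, seeded at 1×10^5 cells/well in RPMI 1640 with 10% heat-inactivated FBS and L-glutamine. Stimulated with LPS 0.1 ug/ml final, compound added at the same time (DMSO below 0.1%), 20 h; supernatants collected for TNF-α.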

Jurkat [5] = experiment: Inhibition of HIV1 LTR-driven CAT gene expression in Tat-stimulated human JURKAT cells at 1 uM; assay type: cell-based; settings: Human immunodeficiency virus 1
Summary of the method: (§2)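 Jurkat cells co-electroporated (140 V) with LTR-CAT p469 plus pSV-Tat using DEAE-dextran, cultured 20 h, then treated with compound alone (no PMA) for 24 h at 37 °C.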

[6] = Inhibition of HIV1 LTR-driven CAT gene expression in Tat-stimulated human JURKAT cells; assay type: cell-based; settings: Human immunodeficiency virus 1, Jurkat; summary of the method: as §2
[7] = Inhibition of HIV1 LTR-driven CAT gene expression in PMA-stimulated HEK293-27-2 cells assessed as […]; settings: Human immunodeficiency virus 1
[8] = Inhibition of Tat-induced HIV1 LTR transactivation in human HeLa cells assessed as CAT expression after 2 days; assay type: cell-based; settings: Human immunodeficiency virus 1, HeLa, 48 h
[9] = tested on: Peritoneal macrophage cell; experiment: Inhibition of LPS-stimulated TNFalpha production in BALB/c mouse peritoneal macrophages by ELISA; assay type: functional, cell-based
Summary of the method: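 Thioglycolate-elicited peritoneal macrophages from 5-week-old female BALB/c mice, adherent cells at 2×10^5/well in MEM with 10% FBS. LPS 10 ug/ml final, added together with compound (DMSO below 0.1%), 20 h. Supernatant TNF-α measured by sandwich ELISA against recombinant mouse TNF-α standard curve, absorbance at 450 nm.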

Compound | IC50 [1] [nM] | inhibition (Jurkat [2]) [%] | Activity (Jurkat [3]) | further results
COc1ccc(Cc2cc(C3CCN(C(=O)c4ccccc4)CC3)nc(N)n2)cc1 | > 5000 | 19 | Non-toxic | 
O=C1CN=C(c2ccc[nH]2)c2cc(Cl)ccc2N1 |  |  |  | IC50 [4]: 100 nM
COc1ccc(Cc2cc(C3CCN(C(C)=O)CC3)nc(N)n2)cc1 | > 5000 | 0 | Non-toxic | 
COc1ccc(Cc2cc(C3CCN(C(=O)c4ccc5c(c4)OCO5)CC3)nc(N)n2)cc1OC | 600 |  | Non-toxic | IC50 (PBMC): 3.2 µM
Cc1cc(C2CCN(C(=O)c3ccc4c(c3)OCO4)CC2)nc(N)n1 | > 5000 | 10 | Non-toxic | 
Nc1nc(Cc2ccccc2)cc(C2CCN(C(=O)c3ccc4c(c3)OCO4)CC2)n1 | 800 |  | Non-toxic | IC50 (PBMC): 3.2 µM
COc1cc(Cc2cc(C3CCN(C(=O)c4ccc5c(c4)OCO5)CC3)nc(N)n2)cc(OC)c1 | 300 |  | Non-toxic | inhibition (Jurkat [5]): 56%; IC50 [6]: < 1000 nM; IC50 (PBMC): 3.3 µM
COc1ccc(Cc2cc(C3CCN(C(=O)c4ccc5ccoc5c4)CC3)nc(N)n2)cc1 | > 5000 | 2 | Non-toxic | 
CCCCCCCC(=O)N1CCC(c2cc(Cc3ccc(OC)cc3)nc(N)n2)CC1 | > 5000 | 19 | Non-toxic | 
COc1ccc(Cc2cc(C3CCN(C(=O)Cc4ccc(OC)c(OC)c4)CC3)nc(N)n2)cc1 | > 5000 | 7 | Non-toxic | 
CC(=O)CCCCn1c(=O)c2c(ncn2C)n(C)c1=O [PENTOXIFYLLINE] |  |  |  | IC50 [7]: 500 µM
Nc1nc(-c2ccc(Cl)cc2)cc(C2CCN(C(=O)c3ccc4c(c3)OCO4)CC2)n1 | > 5000 | 42 | Non-toxic | 
COc1ccc(Cc2cc(C3CCN(C(=O)c4ccc5occc5c4)CC3)nc(N)n2)cc1 | > 5000 | 4 | Non-toxic | 
COc1ccc(Cc2cc(C3CCN(C(=O)c4ccc5nsnc5c4)CC3)nc(N)n2)cc1 | > 5000 | 4 | Non-toxic | 
Nc1nc(Cc2ccc(Cl)cc2)cc(C2CCN(C(=O)c3ccc4c(c3)OCO4)CC2)n1 | 1300 |  | Non-toxic | IC50 [6]: 7100 nM; IC50 (PBMC): 13 µM
COc1ccc(Cc2cc(C3CCN(C(=O)c4ccc5ncoc5c4)CC3)nc(N)n2)cc1 | > 5000 | -8 | Non-toxic | 
Cn1cc(C(=O)O)c(=O)c2cc(F)c(N3CC=C(c4ccccc4)CC3)c(C(F)(F)F)c21 [FLUOROQUINOLINE K37] |  |  |  | IC50 [8]: < 160 nM
COc1ccc(Cc2cc(C3CCN(C(=O)c4ccc5c(c4)OCO5)CC3)no2)cc1 | > 5000 | 36 | Non-toxic | 
COc1ccc(Cc2cc(C3CCN(C(=O)c4ccc(OC)cc4)CC3)nc(N)n2)cc1 | > 5000 | -5 | Non-toxic | IC50 [9]: 500 nM
COc1ccc(Cc2cc(C3CCN(C(=O)Cc4ccc5c(c4)OCO5)CC3)nc(N)n2)cc1 | > 5000 | 16 | Non-toxic | 
COc1ccc(Cc2cc(C3CCN(C(=O)c4ccc5c(c4)OCO5)CC3)n[nH]2)cc1 | > 5000 | 35 | Non-toxic | 
COc1ccc(-c2cc(C3CCN(C(=O)c4ccc5c(c4)OCO5)CC3)nc(N)n2)cc1 | 1900 |  | Non-toxic | 
Nc1nc(Cc2ccc(OCc3ccccc3)cc2)cc(C2CCN(C(=O)c3ccc4c(c3)OCO4)CC2)n1 | 1200 |  | Non-toxic | IC50 [6]: 2100 nM
COc1cccc(Cc2cc(C3CCN(C(=O)c4ccc5c(c4)OCO5)CC3)nc(N)n2)c1 | 300 |  | Non-toxic | IC50 (PBMC): 2.7 µM
COc1ccc(Cc2cc(C3CCN(C(=O)c4ccc5c(c4)OCCO5)CC3)nc(N)n2)cc1 | > 5000 | 7 | Non-toxic | 
COc1ccc(Cc2cc(C3CCN(C(=O)c4ccc5c(c4)OCO5)CC3)nc(Cl)n2)cc1 | 700 |  | Non-toxic | 

Compound | IC50 [1] [nM] | inhibition (Jurkat [2]) [%] | Activity (Jurkat [3]) | further results
COc1ccc(Cc2cc(C3CCN(C(=O)c4ccc5c(c4)CCO5)CC3)nc(N)n2)cc1 | > 5000 | -8 | Non-toxic | 
COc1ccc(Cc2cc(C3CCN(C(=O)c4ccc5c(c4)OCO5)CC3)ncn2)cc1 | 500 |  | Non-toxic | 
COc1ccc(Cc2cc(C3CCN(Cc4ccc5c(c4)OCO5)CC3)nc(N)n2)cc1 | > 5000 | -2 | Non-toxic | 
COc1ccc(Cc2cc(C3CCN(C(=O)c4ccc(Cl)cc4)CC3)nc(N)n2)cc1 | > 5000 | 21 | Non-toxic | IC50 [9]: 600 nM
Nc1nc(Cc2ccc(O)cc2)cc(C2CCN(C(=O)c3ccc4c(c3)OCO4)CC2)n1 | > 5000 | 36 | Non-toxic | 
C[S+]([O-])c1ccc(Cc2cc(C3CCN(C(=O)c4ccc5c(c4)OCO5)CC3)nc(N)n2)cc1 (configuration not stated) | > 5000 | 27 | Non-toxic | 
COc1ccc(Cc2cc(C3CCN(C(=O)c4ccc(Cl)c(Cl)c4)CC3)nc(N)n2)cc1 | > 5000 | 17 | Non-toxic | IC50 [9]: 700 nM
C[S+]([O-])c1ccc(-c2nc(-c3ccc(F)cc3)c(-c3ccncc3)[nH]2)cc1 (configuration not stated) [SB-203580] |  |  |  | IC50 [8]: 100 nM
CSc1ccc(Cc2cc(C3CCN(C(=O)c4ccc5c(c4)OCO5)CC3)nc(N)n2)cc1 | 200 |  | Non-toxic | inhibition (Jurkat [5]): 57%; IC50 [6]: < 1000 nM
COc1ccc(Cc2cc(C3CCN(C(=O)c4ccc5c(c4)OCO5)CC3)on2)cc1 | > 5000 | 35 | Non-toxic | 
COc1ccc(Cc2cc(C3CCN(C(=O)c4ccc5c(c4)OCO5)CC3)nc(N)n2)cc1 | 600 | 86 | Non-toxic | IC50 [9]: 600 nM; IC50 [6]: 4000 nM; IC50 (PBMC): 1.9 µM
COc1ccc(Cc2cc(C3CCN(C(=O)c4ccc5ocnc5c4)CC3)nc(N)n2)cc1 | > 5000 | -7 | Non-toxic | 
COc1ccc(-c2c(C)nc(N)nc2C2CCN(C(=O)c3ccc4c(c3)OCO4)CC2)cc1 | > 5000 | 31 | Non-toxic | 
COc1ccc(Cc2cc(C3CCN(C(=O)c4ccc5[nH]ccc5c4)CC3)nc(N)n2)cc1 | > 5000 | 1 | Non-toxic | 
Nc1nc(C2CCN(C(=O)c3ccc4c(c3)OCO4)CC2)c2ccccc2n1 | 2600 |  | Non-toxic | 
Nc1nc(Cc2ccc(Br)cc2)cc(C2CCN(C(=O)c3ccc4c(c3)OCO4)CC2)n1 | 700 |  | Non-toxic | 
COc1ccc(OC)c(Cc2cc(C3CCN(C(=O)c4ccc5c(c4)OCO5)CC3)nc(N)n2)c1 | 200 |  | Non-toxic | inhibition (Jurkat [5]): 58%; IC50 [6]: < 1000 nM; IC50 (PBMC): 7.7 µM
COc1ccc(Cc2cc(C3CCN(C(=O)c4ccc5c(c4)OCO5)CC3)nc(=O)[nH]2)cc1 | > 5000 |  | Non-toxic | 
Nc1nc(CCc2ccccc2)cc(C2CCN(C(=O)c3ccc4c(c3)OCO4)CC2)n1 | 2100 |  | Non-toxic | 
COc1ccc(Cc2cc(C3CCN(C(=O)c4cccc5c4OCO5)CC3)nc(N)n2)cc1 | > 5000 | 13 | Non-toxic | 
COc1ccc(Cc2cc(C3CCN(C(=O)c4ccc([N+](=O)[O-])cc4)CC3)nc(N)n2)cc1 | > 5000 | 23 | Non-toxic | IC50 [9]: 700 nM
Nc1nc(Cc2ccc3c(c2)OCO3)cc(C2CCN(C(=O)c3ccc4c(c3)OCO4)CC2)n1 | 700 |  | Non-toxic | IC50 (PBMC): 3.3 µM
CS(=O)(=O)c1ccc(Cc2cc(C3CCN(C(=O)c4ccc5c(c4)OCO5)CC3)nc(N)n2)cc1 | > 5000 | 37 | Non-toxic | 
COc1ccc(Cc2cc(C3CCN(C(=O)c4ccc(OC)c(OC)c4)CC3)nc(N)n2)cc1 | > 5000 | 14 | Non-toxic | IC50 [9]: 900 nM
Nc1nc(-c2ccccc2)cc(C2CCN(C(=O)c3ccc4c(c3)OCO4)CC2)n1 | > 5000 | 47 | Non-toxic | 
